Measured values published in ChEMBL document CHEMBL4316659, “Selective Antiproliferative Withanolides from Species in the Genera Eriolarynx and Deprea” (J Nat Prod, 2019).

Tests used:
A549 = assay: Antiproliferative activity against human A549 cells incubated for 48 hrs by SRB assay; assay type: functional; conditions: A549, 48 h
In short: (§1)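 Cells kept in RPMI 1640 with 5% FBS and 2 mM L-glutamine at 37 °C under 5% CO2. Seeded at 2500 (A549, HBL-100, HeLa, SW1573) or 5000 (T-47D, WiDr, BJ-hTERT) cells/well and left 24 h. Compounds added as serial dilutions (0.01−100 μM) for 48 h. SRB staining read at 530 and 620 nm. GI50 calculated by NCI formulas. Mean of at least two independent experiments ± SD.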

HBL-100 = assay: Antiproliferative activity against human HBL100 cells incubated for 48 hrs by SRB assay; assay type: functional; conditions: HBL-100, 48 h; in short: as §1
HeLa = assay: Antiproliferative activity against human HeLa cells incubated for 48 hrs by SRB assay; assay type: functional; in short: as §1
SW1573 [1] = assay: Antiproliferative activity against human SW1573 cells incubated for 48 hrs by SRB assay; assay type: functional; conditions: SW1573, 48 h; in short: as §1
T47D = assay: Antiproliferative activity against human T47D cells incubated for 48 hrs by SRB assay; assay type: functional; in short: as §1
WiDr = assay: Antiproliferative activity against human WiDr cells incubated for 48 hrs by SRB assay; assay type: functional; in short: as §1
[2] = Antiproliferative activity against human hTERT-BJ cells incubated for 48 hrs by SRB assay; assay type: cell-based; in short: as §1
[3] = Ratio of GI50 for antiproliferative activity against human hTERT-BJ cells incubated for 48 hrs by SRB assay to GI50 for antiproliferative activity against human A549 cells incubated for 48 hrs by SRB assay
In short: (§2)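 Selectivity is GI50 in the nontumor BJ-hTERT fibroblasts divided by GI50 in each tumor line. All values come from the same 48 h SRB assay, with 0.01−100 μM serial dilutions.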

[4] = Ratio of GI50 for antiproliferative activity against human hTERT-BJ cells incubated for 48 hrs by SRB assay to GI50 for antiproliferative activity against human HBL100 cells incubated for 48 hrs by SRB assay; in short: as §2
[5] = Ratio of GI50 for antiproliferative activity against human hTERT-BJ cells incubated for 48 hrs by SRB assay to GI50 for antiproliferative activity against human HeLa cells incubated for 48 hrs by SRB assay; assay type: toxicity, cell-based; conditions: hTERT-BJ cells versus HeLa cells, read-out: RatioGI50; in short: as §2
[6] = Ratio of GI50 for antiproliferative activity against human hTERT-BJ cells incubated for 48 hrs by SRB assay to GI50 for antiproliferative activity against human SW1573 cells incubated for 48 hrs by SRB assay; assay type: toxicity, cell-based; conditions: hTERT-BJ cells versus SW1573 cells, read-out: RatioGI50; in short: as §2
[7] = Ratio of GI50 for antiproliferative activity against human hTERT-BJ cells incubated for 48 hrs by SRB assay to GI50 for antiproliferative activity against human T47D cells incubated for 48 hrs by SRB assay; assay type: toxicity, cell-based; conditions: hTERT-BJ cells versus T47D cells, read-out: RatioGI50; in short: as §2
[8] = Ratio of GI50 for antiproliferative activity against human hTERT-BJ cells incubated for 48 hrs by SRB assay to GI50 for antiproliferative activity against human WiDr cells incubated for 48 hrs by SRB assay; assay type: toxicity, cell-based; conditions: hTERT-BJ cells versus WiDr cells, read-out: RatioGI50; in short: as §2
SW1573 [9] = assay: Antiproliferative activity against human SW1573 cells incubated for 48 hrs in absence of P-gp and CYP3A4/5 inhibitor verapamil by SRB assay; assay type: functional; conditions: SW1573, 48 h
In short: (§3)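 Wild-type SW1573 (2500 cells/well) and P-gp-overexpressing SW1573/Pgp (5000 cells/well) in RPMI 1640 with 5% FBS. Seeded 24 h, then exposed 48 h to serial dilutions (0.01−100 μM) with or without 10 μM verapamil (final) in the medium. Paclitaxel and vinblastine were reference drugs. SRB read at 530/620 nm. GI50 by NCI formulas, mean of at least two independent experiments ± SD.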

SW1573 [10] = assay: Antiproliferative activity against human SW1573 cells over-expressing P-gp incubated for 48 hrs in absence of P-gp and CYP3A4/5 inhibitor verapamil by SRB assay; assay type: functional; conditions: SW1573, 48 h; in short: as §3
SW1573 [11] = assay: Resistance factor, ratio of GI50 for Antiproliferative activity against human SW1573 cells over-expressing P-gp incubated for 48 hrs in absence of P-gp and CYP3A4/5 inhibitor verapamil by SRB assay to GI50 for antiproliferative activity against human SW1573 cells incubated for 48 hrs in absence of P-gp and CYP3A4/5 inhibitor verapamil by SRB assay; assay type: functional
In short: (§4)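 Resistance factor is GI50 in SW1573/Pgp divided by GI50 in wild-type SW1573. Both come from 48 h SRB assays, run with 10 μM verapamil (final) or without it.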

SW1573 [12] = assay: Antiproliferative activity against human SW1573 cells incubated for 48 hrs in presence of P-gp and CYP3A4/5 inhibitor verapamil by SRB assay; assay type: functional; conditions: SW1573, 48 h; in short: as §3
SW1573 [13] = assay: Antiproliferative activity against human SW1573 cells over-expressing P-gp incubated for 48 hrs in presence of P-gp and CYP3A4/5 inhibitor verapamil by SRB assay; assay type: functional; conditions: SW1573, 48 h; in short: as §3
SW1573 [14] = assay: Resistance factor, ratio of GI50 for Antiproliferative activity against human SW1573 cells over-expressing P-gp incubated for 48 hrs in presence of P-gp and CYP3A4/5 inhibitor verapamil by SRB assay to GI50 for antiproliferative activity against human SW1573 cells incubated for 48 hrs in presence of P-gp and CYP3A4/5 inhibitor verapamil by SRB assay; assay type: functional; in short: as §4

Structure (SMILES) | GI50 (A549) [µM] | GI50 (HBL-100) [µM] | GI50 (HeLa) [µM] | GI50 (SW1573 [1]) [µM] | GI50 (T47D) [µM] | GI50 (WiDr) [µM] | GI50 at 48 h [2] [µM] | RatioGI50 [3] | RatioGI50 [4] | selectivity ratio at 48 h [5] | selectivity ratio at 48 h [6] | selectivity ratio at 48 h [7] | selectivity ratio at 48 h [8] | GI50 (SW1573 [9]) [µM] | GI50 (SW1573 [10]) [µM] | RatioGI50 (SW1573 [11]) | GI50 (SW1573 [12]) [µM] | GI50 (SW1573 [13]) [µM] | RatioGI50 (SW1573 [14])
CO[C@H]1O[C@@](C)([C@H]2CC(C)=C(C)C(=O)O2)[C@H]2CC[C@H]3[C@@H]4[C@@H](O)C=C5[C@@H](O)C=CC(=O)[C@]5(C)[C@H]4CC[C@]123 | 3.1 | 3.6 | 3.2 | 3.3 | 3.9 | > 10 | > 10 | 2 - 10 | 2 - 10 | 2 to 10 | 2 to 10 | 2 to 10 | 2 to 10 | 3 | 3.3 | 1.1 | 3.5 | 2.3 | 0.7
C[C@]12C(=O)C=CC=C1[C@H](O)[C@H]1O[C@]3([C@@H]4C[C@]5(C)C(=O)O[C@H]4C[C@@]5(C)O)CC[C@@]4(O3)[C@H]1[C@@H]2CC[C@]4(C)O | > 10 | > 10 | 3.3 | 4.4 | 6.4 | > 10 | 5.3 | – | – | – | – | – | – | 4.1 | 4.5 | 1.1 | 5.5 | 2.7 | 0.5
CC1=C(C)C(=O)O[C@@H]([C@]2(C)OC(O)[C@]34CC[C@H]5[C@@H]([C@@H](O)C=C6[C@@H](O)C=CC(=O)[C@@]65C)[C@@H]3CC[C@H]24)C1 (mixture of isomers) | > 10 | > 10 | > 10 | > 10 | > 10 | > 10 | > 10 | 2 - 10 | 2 - 10 | 2 to 10 | 2 to 10 | 2 to 10 | 2 to 10 | – | – | – | – | – | –
CC[C@]1(O)C[C@@H]2CN(CCc3c([nH]c4ccccc34)[C@@](C(=O)OC)(c3cc4c(cc3OC)N(C)[C@H]3[C@@](O)(C(=O)OC)[C@H](OC(C)=O)[C@]5(CC)C=CCN6CC[C@]43[C@@H]65)C2)C1 [VINBLASTINE] | – | – | – | – | – | – | – | – | – | – | – | – | – | 0.0009 | 2.05 | 2388 | 0.0008 | 0.001 | 1.3
CCO[C@@H]1O[C@@](C)([C@H]2CC(C)=C(C)C(=O)O2)[C@H]2CC[C@H]3[C@@H]4[C@@H](O)C=C5[C@@H](O)C=CC(=O)[C@]5(C)[C@H]4CC[C@]123 | 2.8 | 3.2 | 2.5 | 2.4 | 4.7 | 6.1 | > 10 | 2 - 10 | 2 - 10 | 2 to 10 | 2 to 10 | 2 to 10 | 2 to 10 | 2.1 | 2.3 | 1.1 | 3.9 | 1.7 | 0.4
CC(=O)O[C@H]1C(=O)[C@@]2(C)[C@H]([C@H](OC(=O)c3ccccc3)[C@]3(O)C[C@H](OC(=O)[C@H](O)[C@@H](NC(=O)c4ccccc4)c4ccccc4)C(C)=C1C3(C)C)[C@]1(OC(C)=O)CO[C@@H]1C[C@@H]2O [PACLITAXEL] | – | – | – | – | – | – | – | – | – | – | – | – | – | 0.0015 | 0.196 | 128 | 0.0016 | 0.0042 | 2.6
C[C@]12C(=O)C=CCC1=C[C@H]1O[C@]3([C@@H]4C[C@]5(C)C(=O)O[C@H]4C[C@@]5(C)O)CC[C@@]4(O3)[C@H]1[C@@H]2CC[C@]4(C)O | > 10 | > 10 | > 10 | > 10 | > 10 | > 10 | > 10 | 2 - 10 | 2 - 10 | 2 to 10 | 2 to 10 | 2 to 10 | 2 to 10 | – | – | – | – | – | –
CC1=C(C)C(=O)O[C@@H]([C@](C)(O)[C@H]2CC[C@H]3[C@@H]4[C@@H](O)C=C5[C@@H](O)C=CC(=O)[C@]5(C)[C@H]4CC[C@]23C)C1 | > 10 | 4.8 | 5.3 | 4.1 | > 10 | > 10 | > 10 | 2 - 10 | 2 - 10 | 2 to 10 | 2 to 10 | 2 to 10 | 2 to 10 | 3.4 | 3.2 | 0.9 | 4.2 | 3.2 | 0.8
CC1=C(C)C(=O)O[C@@H]([C@]2(C)OC(O)[C@]34CC[C@H]5[C@@H]([C@H](O)C=C6CC=CC(=O)[C@@]65C)[C@@H]3CC[C@H]24)C1 (stereo partly drawn) | > 10 | > 10 | > 10 | > 10 | > 10 | > 10 | – | – | – | 2 to 10 | 2 to 10 | 2 to 10 | 2 to 10 | – | – | – | – | – | –
